Columns and labels:
[1] = Cytotoxicity against human MT4 cells by MTT assay; format: toxicity, cell-based
[2] = system: Human immunodeficiency virus 1; assay: Antiviral activity against wild type HIV-1 IIIB infected in human MT4 cells […]; format: functional, organism-based; settings: Human immunodeficiency virus 1, IIIB
[3] = Selectivity index, ratio of CC50 for cytotoxicity against human MT4 cells to EC50 for antiviral activity against wild type HIV-1 IIIB infected in human MT4 cells; format: toxicity, cell-based; settings: read-out: Ratio CC50/EC50
Outline: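 Selectivity index calculated as CC50/EC50 ratio, both values from MTT viability readout in MT-4 cells, antiviral arm using wild-type HIV-1 IIIB.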

[4] = system: Human immunodeficiency virus 1; assay: Antiviral activity against HIV-1 harboring E138K mutant infected in human MT4 cells […]; format: functional, organism-based; settings: Human immunodeficiency virus 1, MT4
[5] = system: Human immunodeficiency virus 1; assay: Antiviral activity against HIV-1 harboring Y188L mutant infected in human MT4 cells assessed as inhibition of virus-induced cytopathic effect by MTT assay; settings: Human immunodeficiency virus 1, MT4
[6] = system: Human immunodeficiency virus 1; assay: Antiviral activity against HIV-1 harboring L100I mutant infected in human MT4 cells […]; format: functional, organism-based; settings: Human immunodeficiency virus 1, MT4
[7] = system: Human immunodeficiency virus 1; assay: Antiviral activity against HIV-1 harboring Y181C mutant infected in human MT4 cells […]; format: functional, organism-based; settings: Human immunodeficiency virus 1, MT4
[8] = target: Human immunodeficiency virus type 1 reverse transcriptase (Human immunodeficiency virus 1, UniProt Q72547); assay: Inhibition of wild type HIV-1 Reverse transcriptase
[9] = system: Human immunodeficiency virus 1; assay: Antiviral activity against HIV-1 harboring K103N mutant infected in human MT4 cells […]; format: functional, organism-based; settings: Human immunodeficiency virus 1, MT4

Which results are given for `CCNC(c1ccnc(Nc2ccc(C#N)cc2)n1)c1ccc(-c2ccc(C#N)cc2)cc1OC(F)(F)F` (stereo unspecified)?
CC50 [1]: 21000 nM; EC50 [2]: 505 nM; selectivity ratio [3]: 43

For `CCNC(c1ccnc(Nc2ccc(C#N)cc2)n1)c1ccc(-c2ccc(C#N)cc2)cc1F` (stereo unspecified), which CC50 [1] is on record?
Its CC50 is 31000 nM.

And the EC50 [2]?
Its EC50 is 357 nM.

And the selectivity ratio [3]?
The selectivity ratio was 87.

With `CC(C)NC(c1ccnc(Nc2ccc(C#N)cc2)n1)c1ccc(-c2ccc(C#N)cc2)cc1Cl` (stereo unspecified) as the compound, how does the CC50 [1] read?
The CC50 was 30000 nM.

And the EC50 [2]?
Its EC50 is 230 nM.

What about the selectivity ratio [3] of the same compound?
The selectivity ratio was 130.

Which CC50 [1] does the source give for `CCNC(c1ccnc(Nc2ccc(C#N)cc2)n1)c1ccc(-c2ccc(C#N)cc2)cc1C(F)(F)F` (stereo unspecified) here?
Its CC50 is 22000 nM.

What about the EC50 [2] of the same compound?
Its EC50 is 153 nM.

And the selectivity ratio [3]?
Its selectivity ratio is 146.

What does the source list for `N#Cc1ccc(Nc2nccc(/C(=N/N)c3ccc(-c4ccc(C#N)cc4)cc3F)n2)cc1`?
CC50 [1]: > 46000 nM; EC50 [4]: 194 nM; EC50 [2]: 7 nM; EC50 [5]: > 46100 nM; selectivity ratio [3]: > 6210; EC50 [6]: 69 nM; EC50 [7]: 210 nM; IC50 [8]: 20 nM; EC50 [9]: 125 nM

Which results are given for `CCCNC(c1ccnc(Nc2ccc(C#N)cc2)n1)c1ccc(-c2ccc(C#N)cc2)cc1OC(F)(F)F` (stereo unspecified)?
CC50 [1]: 27000 nM; EC50 [2]: 662 nM; selectivity ratio [3]: 40

For `N#Cc1ccc(Nc2nccc(C(NCCCO)c3ccc(-c4ccc(C#N)cc4)cc3Cl)n2)cc1` (stereo unspecified), which CC50 [1] is on record?
Its CC50 is 23000 nM.

And the EC50 [2]?
Its EC50 is 67 nM.

And the selectivity ratio [3]?
The selectivity ratio was 345.

Which CC50 [1] does the source give for `N#Cc1ccc(Nc2nccc(C(NC3CC3)c3ccc(-c4ccc(C#N)cc4)cc3F)n2)cc1` (stereo unspecified) here?
Its CC50 is > 271000 nM.

What about the EC50 [2] of the same compound?
The EC50 was 630 nM.

And the selectivity ratio [3]?
Its selectivity ratio is > 431.

For `CCNC(c1ccnc(Nc2ccc(C#N)cc2)n1)c1ccc(-c2ccc(C#N)cc2)cc1Cl` (stereo unspecified), which CC50 [1] is on record?
Its CC50 is 19000 nM.

And the EC50 [2]?
Its EC50 is 99 nM.

What about the selectivity ratio [3] of the same compound?
Its selectivity ratio is 187.

Which CC50 [1] does the source give for `COc1cc(-c2ccc(C#N)cc2)ccc1C(NC1CC1)c1ccnc(Nc2ccc(C#N)cc2)n1` (stereo unspecified) here?
The CC50 was 123000 nM.

And the EC50 [2]?
The EC50 was 72 nM.

What about the selectivity ratio [3] of the same compound?
The selectivity ratio was 1680.

With `Cc1cc(-c2ccc(C#N)cc2)ccc1C(NC(C)C)c1ccnc(Nc2ccc(C#N)cc2)n1` (stereo unspecified) as the compound, how does the CC50 [1] read?
The CC50 was 82000 nM.

And the EC50 [2]?
The EC50 was 166 nM.

What about the selectivity ratio [3] of the same compound?
Its selectivity ratio is 495.

Which results are given for `Cc1cc(-c2ccc(C#N)cc2)ccc1C(NC1CC1)c1ccnc(Nc2ccc(C#N)cc2)n1` (stereo unspecified)?
CC50 [1]: > 274000 nM; EC50 [2]: 156 nM; selectivity ratio [3]: > 1760

Which CC50 [1] does the source give for `CCCNC(c1ccnc(Nc2ccc(C#N)cc2)n1)c1ccc(-c2ccc(C#N)cc2)cc1Cl` (stereo unspecified) here?
Its CC50 is > 261000 nM.

And the EC50 [2]?
The EC50 was 184 nM.

What about the selectivity ratio [3] of the same compound?
Its selectivity ratio is > 1420.

Which results are given for `CCCNC(c1ccnc(Nc2ccc(C#N)cc2)n1)c1ccc(-c2ccc(C#N)cc2)cc1F` (stereo unspecified)?
CC50 [1]: > 270000 nM; EC50 [2]: 259 nM; selectivity ratio [3]: > 1060

With `N#Cc1ccc(Nc2nccc(C(NC3CC3)c3ccc(-c4ccc(C#N)cc4)cc3C(F)(F)F)n2)cc1` (stereo unspecified) as the compound, how does the CC50 [1] read?
The CC50 was 75000 nM.

And the EC50 [2]?
The EC50 was 294 nM.

What about the selectivity ratio [3] of the same compound?
Its selectivity ratio is 250.

Which results are given for `N#Cc1ccc(Nc2nccc(C(NCCCl)c3ccc(-c4ccc(C#N)cc4)cc3Cl)n2)cc1` (stereo unspecified)?
CC50 [1]: 243000 nM; EC50 [2]: 42 nM; selectivity ratio [3]: 5890

With `C/N=C(/c1ccnc(Nc2ccc(C#N)cc2)n1)c1ccc(-c2ccc(C#N)cc2)cc1Cl` as the compound, how does the CC50 [1] read?
Its CC50 is > 45000 nM.

And the EC50 [4]?
Its EC50 is 51 nM.

What about the EC50 [2] of the same compound?
The EC50 was 6 nM.

And the EC50 [5]?
The EC50 was 3810 nM.

What about the selectivity ratio [3] of the same compound?
The selectivity ratio was > 7140.

And the EC50 [6]?
The EC50 was 149 nM.

What about the EC50 [7] of the same compound?
Its EC50 is 192 nM.

What about the IC50 [8] of the same compound?
The IC50 was 69 nM.

What about the EC50 [9] of the same compound?
The EC50 was 129 nM.

With `N#Cc1ccc(Nc2nccc(C(NC3CC3)c3ccc(-c4ccc(C#N)cc4)cc3Cl)n2)cc1` (stereo unspecified) as the compound, how does the CC50 [1] read?
Its CC50 is > 262000 nM.

What about the EC50 [2] of the same compound?
Its EC50 is 147 nM.

And the selectivity ratio [3]?
Its selectivity ratio is > 1800.

What does the source list for `N#Cc1ccc(Nc2nccc(C(C#N)c3ccc(-c4ccc(C#N)cc4)cc3F)n2)cc1` (stereo unspecified)?
CC50 [1]: 36000 nM; EC50 [4]: 170 nM; EC50 [5]: 9810 nM; selectivity ratio [3]: 1360; EC50 [6]: 1210 nM; EC50 [7]: 870 nM; EC50 [9]: 900 nM

For `CCCNC(c1ccnc(Nc2ccc(C#N)cc2)n1)c1ccc(-c2ccc(C#N)cc2)cc1OC` (stereo unspecified), which CC50 [1] is on record?
Its CC50 is 14000 nM.

What about the EC50 [2] of the same compound?
The EC50 was 131 nM.

What about the selectivity ratio [3] of the same compound?
Its selectivity ratio is 110.

With `N#Cc1ccc(Nc2nccc(C(NCCF)c3ccc(-c4ccc(C#N)cc4)cc3Cl)n2)cc1` (stereo unspecified) as the compound, how does the CC50 [1] read?
Its CC50 is > 259000 nM.

And the EC50 [2]?
The EC50 was 77 nM.

And the selectivity ratio [3]?
The selectivity ratio was > 3370.

What does the source list for `N#Cc1ccc(Nc2nccc(C(NCC(F)(F)F)c3ccc(-c4ccc(C#N)cc4)cc3Cl)n2)cc1` (stereo unspecified)?
CC50 [1]: > 241000 nM; EC50 [2]: 231 nM; selectivity ratio [3]: > 1070

What does the source list for `N#Cc1ccc(Nc2nccc(/C(=N/N)c3ccc(-c4ccc(C#N)cc4)cc3OC(F)(F)F)n2)cc1`?
CC50 [1]: 171000 nM; EC50 [4]: 340 nM; EC50 [2]: 40 nM; EC50 [5]: 1480 nM; selectivity ratio [3]: 4310; EC50 [6]: 180 nM; EC50 [7]: 260 nM; IC50 [8]: 72 nM; EC50 [9]: 182 nM

From ChEMBL document CHEMBL6153064, “Structure-based discovery of novel diarylpyrimidines as potent and selective Non-Nucleoside reverse transcriptase inhibitors: From CH(CN)-Biphenyl-Diarylpyrimidines to CNNH2-Biphenyl-Diarylpyrimidines” (Eur J Med Chem, 2025)
